Activity calls are given as the source filed them. The rule behind the calls is not given here.
Legend:
[1] = test system: A549; test: Cell cycle arrest in human A549 cells assessed as accumulation of cells in G1 phase at 3 uM after 72 hrs measured using propidium iodide staining by FACS analysis in presence of nocodazole; assay type: functional, cell-based
[2] = test system: A549; test: Antiproliferative activity against human A549 cells after 48 hrs by MTS assay; assay type: functional, cell-based; conditions: A549, 48 h
In short: (§1)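 A549 cells were seeded at 1.5 × 10^3 per well, adhered overnight, and treated over 0.2–300 μM (final 1% DMSO). After treatment, MTS was added for 40 min–2 h and A490 read. Absorbance was converted to percent of vehicle control, and IC50 was obtained by nonlinear dose-response fit.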

[3] = test system: A549; test: Anticancer activity against human A549 cells assessed as reduction in cell viability after 72 hrs by crystal voilet staining; assay type: functional, cell-based
In short: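 A549 cells were plated at 1.7 × 10^4 per well in 6-well plates and dosed from 100X DMSO stocks (final 1% DMSO). After 72 h cells were washed twice with PBS, stained 5–15 min with 0.5% crystal violet in 95% EtOH, rinsed with cold water and air-dried.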

[4] = test system: A549; test: Antiproliferative activity against human A549 cells after 24 hrs by MTS assay; assay type: functional, cell-based; conditions: A549, 24 h; in short: as §1
[5] = test system: A549; test: Anticancer activity in human A549 cells assessed as decrease in viable cells after 24 hrs by trypan blue exclusion assay; assay type: functional
In short: (§2)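 A549 cells (RPMI 1640, 10% FBS) were plated at 1.7 × 10^4 per well in 12-well plates, adhered overnight, and dosed from 100X DMSO stocks (final 1% DMSO). Floating and trypsinized cells were pooled, mixed 1:1 with 0.04% trypan blue and viable cells counted. Counts were expressed as percent of control per time point; EC50 is the concentration giving a 50% decrease in cell number.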

[6] = test system: A549; test: Antiproliferative activity against human A549 cells after 72 hrs by MTS assay; assay type: functional, cell-based; conditions: A549, 72 h; in short: as §1
[7] = test system: A549; test: Anticancer activity in human A549 cells assessed as decrease in viable cells after 48 hrs by trypan blue exclusion assay; assay type: functional, cell-based; conditions: A549, 48 h; in short: as §2
[8] = test system: A549; test: Ratio of EC50 for human A549 cells after 48 hrs by trypan blue exclusion assay to IC50 for human A549 cells after 48 hrs by MTS assay; assay type: functional
[9] = test system: A549; test: Anticancer activity against human A549 cells assessed as growth inhibition at 10 to 300 uM for 72 hrs followed by 48 hrs incubation after compound wash out; assay type: functional, cell-based
In short: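 A549 cells exposed to 10, 30, 100 and 300 μM for 72 h, then washed to remove drug and given fresh drug-free medium; regrowth was checked after a further 48 h.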

[10] = test system: A549; test: Cell cycle arrest in human A549 cells assessed as accumulation of cells in G1 phase at 3 uM after 72 hrs measured using propidium iodide staining by FACS analysis; assay type: functional, cell-based
In short: (§3)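 A549 cells were plated at 6.7 × 10^4 per well in 6-well plates and dosed at 0, 3 or 10 μM for 72 h (final 1% DMSO). Cells were fixed in cold 70% ethanol, then stained with 10 μg/mL propidium iodide plus RNase A for 30 min at 37°C.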

[11] = test system: A549; test: Cell cycle arrest in human A549 cells assessed as accumulation of cells in G1 phase at 10 uM after 72 hrs measured using propidium iodide staining by FACS analysis; assay type: functional, cell-based; in short: as §3
[12] = test system: A549; test: Anticancer activity in human A549 cells assessed as decrease in viable cells after 72 hrs by trypan blue exclusion assay; assay type: functional, cell-based; conditions: A549, 72 h; in short: as §2
[13] = test system: A549; test: Drug uptake in human A549 cells at 30 uM after 8 hrs using MTBSTFA by LC/MS/MS analysis; assay type: ADME, cell-based; conditions: a549, 8 h
In short: (§4)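 A549 cells, plated at 1.3 × 10^5 per well, dosed for 8 h, PBS-washed, trypsinized, counted by trypan blue, then pellets PBS-washed and frozen at −80°C. Lysate was derivatized with MTBSTFA to tetra-silyl bisphosphonate for 1 h, cooled, diluted 1:5 in acetonitrile, and analysed by LC-MS-MS (C18, isocratic acetonitrile/water 70:30, 0.1% formic acid, 0.2 mL/min). Detection was qualitative.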

[14] = test system: A549; test: Anticancer activity against human A549 cells assessed as growth inhibition up to 1 mM by MTS assay; assay type: functional, cell-based
In short: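 A549 cells, plated at 1.5 × 10^3 per well and left to adhere overnight, treated for 24, 48 or 72 h with compounds serially diluted in DMSO (1% DMSO final). MTS dye was added for 40 min to 2 h and absorbance read at 490 nm. Values were expressed as percent of vehicle control; IC50 was taken from nonlinear dose-response fitting.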

[15] = test system: A549; test: Drug uptake in human A549 cells after 8 hrs by LC/MS/MS analysis; assay type: ADME, cell-based; conditions: a549, 8 h
In short: (§5)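 A549 cells were plated at 1.3 × 10^5 per well in 6-well plates and treated at 0, 10 or 30 μM for 8 h. Cells were washed, trypsinized and counted by trypan blue, and pellets were frozen. Lysates in acetonitrile with temazepam internal standard were analysed by LC-MS-MS on a C18 column (isocratic acetonitrile/water 60:40, 0.1% formic acid). Results are reported as ng/10^4 cells.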

[16] = test system: A549; test: Drug uptake in human A549 cells assessed per 10^4 cells at 30 uM after 8 hrs by LC/MS/MS analysis; assay type: ADME, cell-based; conditions: a549, 8 h; in short: as §5
[17] = test system: A549; test: Prodrug conversion in human A549 cells assessed as intracellular formation of methylenebis(hydrogen phosphonate) at 10 to 30 uM after 8 hrs using MTBSTFA by LC/MS/MS analysis; assay type: ADME, cell-based; conditions: a549, 8 h; in short: as §4
[18] = test system: A549; test: Drug uptake in human A549 cells assessed per 10^4 cells at 10 uM after 8 hrs by LC/MS/MS analysis; assay type: ADME, cell-based; conditions: a549, 8 h; in short: as §5
[19] = test system: A549; test: Cell cycle arrest in human A549 cells assessed as accumulation of cells in G2 phase after 24 hrs measured using propidium iodide staining by FACS analysis; assay type: functional, cell-based

Row | SMILES | IC50 [2] [µM] | IC50 [4] [µM] | Activity [5] [%] | IC50 [6] [µM] | EC50 [7] [µM] | Ratio IC50 [8] | EC50 [12] [µM] | other results
1 | CN(CCCCCl)P(=O)(OCc1ccc([N+](=O)[O-])cc1)C(Cl)(Cl)P(=O)(OCc1ccc([N+](=O)[O-])cc1)N(C)CCCCCl (stereo unspecified) | 5.2 | 7.6 | 57 | 4.4 | 19 | 3.6 | 16 | Activity [1]: Active; Activity [3]: Active; growth inhibition (GI) [9]: Active; Activity [10]: Active; Activity [11]: Active
2 | O=P(O)(O)CP(=O)(O)O [MEDRONIC ACID] |  |  |  |  |  |  |  | Drug uptake [13]: Active
3 | O=P(O)(O)C(Cl)(Cl)P(=O)(O)O |  |  |  |  |  |  |  | growth inhibition (GI) [14]: inactive
4 | CN(CCCCCl)P(=O)(CP(=O)(OCc1ccc([N+](=O)[O-])cc1)N(C)CCCCCl)OCc1ccc([N+](=O)[O-])cc1 (stereo unspecified) | 15 | 17 | <50 | 13 | 24 | 1.6 | 25 | Drug uptake [15]: Dose-dependent effect; Drug uptake [16]: 169.3 ng; Activity [17]: Active; Drug uptake [18]: 68.6 ng
5 | COC(=O)Nc1nc2cc(C(=O)c3cccs3)ccc2[nH]1 |  |  |  |  |  |  |  | Activity [19]: Active

Source: ChEMBL document CHEMBL1828611, “Bisphosphonamidate clodronate prodrug exhibits potent anticancer activity in non-small-cell lung cancer cells” (J Med Chem, 2011)
